Source: PubChem BioAssay
An excerpt weighted towards active compounds, which were near 1% of everything screened.
NALP1 yeast inh = NALP1 inflammasome inhibitors in reconstituted yeast, colorimetric, S. cerevisiae, triplicate retest | inhibition, % at 10 µM | S. cerevisiae NALP1/ASC/caspase-1 growth, X-gal OD620, 72 h | actives 0.61% (n = 280,000); in the data active means inhibition mostly above about 24%, no sharp cut-off; inactive means mostly below about 32%
Bfl-1 A1 inh = caspase 3/7 activation in MEF A1-2A-BIM cells, primary screen, A1 inhibitor project, cell-based, luminescence, HTS. Caspase-Glo 3/7 luminescence, 3 h; percent of clofoctol response, vehicle zero. caspase activation, % (concentration not given with the values). actives 0.066% (n = 330,000). AID 2462, 2010;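 active means over half of replicate activation scores above 10%, or exactly half above 10 with the replicate mean above 10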
NLRP3 yeast inh = NALP3 inflammasome inhibitors in reconstituted yeast, primary screen, luminescence, uHTS. AID 2825, 2010. actives 0.39% (n = 330,000). Yeast reconstituted NLRP3/ASC/caspase-1, beta-gal luminescence, 24 h. inhibition, % at 10 µM;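 active means inhibition of 50% or more; inactive means inhibition below 50%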
T cell modulator = modulators of CD8 T cell-vesicle binding, primary screen, mouse 2C CD8+ T cells, flow cytometry | response (vesicle binding), % at 7 µM | 2C CD8+ T cell-vesicle binding; active compounds read low | actives 0.068% (n = 330,000);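 active means response, share of CD8 T cells binding vesicles, and their 90th percentile fluorescence all below set limits, cut at about 80% in these data, passing the limit was not always enough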;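 further: values below 100% mean blocked vesicle binding to the CD8+ T cells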
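System: murine 2C transgenic CD8+ T lymphocytes; also added: QL9-loaded Drosophila micro-vesicles; times: binding 1.5 h at 37 °C; measured by: flow cytometry, PE anti-B7-1 (FL2) versus Alexa647 anti-CD8 (FL8), PFA-fixed; control set: Peptide-free naked vesicles (low) and QL9 vesicles with 0.7% DMSO vehicle (high)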
NALP3 confirm = NALP3 inhibitors retested in yeast, confirmation, luminescence, single concentration. shares compounds with NLRP3 yeast inh. yeast expressing human NALP3. actives 81% (n = 1,300). inhibition, % at 10 µM; in the data active means inhibition above about 48%
Casp1 ASC ctr = CASP1-PYCARD signaling inhibition in yeast, confirmatory test, counterassay for NLRP3 inhibitor program, one-dose. AID 488784, 2010. yeast expressing Caspase-1-ASC, luminescence counter screen. inhibition, % at 10 µM. actives 66% (n = 1,000). shares compounds with NLRP3 yeast inh
NALP3 retest = NALP3 inhibitors in yeast, repeat test, confirmation, luminescence, single concentration, retest; shares compounds with NLRP3 yeast inh; yeast expressing human NALP3, luminescence read-out; inhibition, % at 10 µM; actives 53% (n = 1,000); AID 488794, 2010
Large screens that a line does not name were inactive (follow-up assays come after a bar, where shown). Unless noted, no stated cut-off is given here; in the data, active means inhibition above about 50%; inactive means the rest.

COc1ccccc1CNC(=O)c1ccccc1C(=O)NC(CC(C)C)C(=O)NCc1ccccc1OC (stereo not given)	none
CCOc1ccc(N2C=Nc3ccc(OCC)cc3C2)cc1	NLRP3 yeast inh 58.6 | NALP3 confirm 60.6 | Casp1 ASC ctr 60.0 | NALP3 retest 51.4
Cc1ccc(NN2C(=O)C=C(c3ccc(Cl)cc3)C2=O)cc1	Bfl-1 A1 inh 11, NLRP3 yeast inh 95 | NALP3 confirm inactive
COc1ccc(CN2CCSc3sccc3C2=O)cc1	NLRP3 yeast inh 60.6 | NALP3 confirm 71.3 | Casp1 ASC ctr 68.5 | NALP3 retest 65.1
COc1ccccc1OCCCCCc1c(C)n[nH]c1C	none (no result: T cell modulator)
COc1ccc2c(=O)c(-c3cnn(-c4ccccc4)c3)c(C)oc2c1	NLRP3 yeast inh 62 | NALP3 confirm 66 | Casp1 ASC ctr 59 | NALP3 retest 68
CN(C)c1ccc(-n2cccc2/C=C/[N+](=O)[O-])cc1	NLRP3 yeast inh 60.7 | NALP3 confirm 65.4
O=C1/C(=C/c2ccc(N3CCOCC3)o2)SC(=Nc2ccccc2)N1CCc1c[nH]c2ccccc12	Bfl-1 A1 inh inconclusive, NLRP3 yeast inh 68.4 | NALP3 confirm 76.7
Cc1nc2ccc(NC(=O)c3cc(S(=O)(=O)N4CCOCC4)ccc3C)cc2s1	none
CC[C@@]1(C(=O)OC)N[C@H](CN(C)C(=O)COC)[C@@H]2C(=O)N(Cc3ccccc3)C(=O)[C@@H]21	none (no result: NALP1 yeast inh, Bfl-1 A1 inh)
O=C1c2ccsc2SCCN1Cc1ccc(Cl)cc1Cl	NLRP3 yeast inh 65.2 | NALP3 confirm 64.7 | Casp1 ASC ctr 76.5 | NALP3 retest 66.0
CNC(=O)c1c(O)c2cccc3c2n(c1=O)CCC3	NLRP3 yeast inh 50 | NALP3 confirm 64 | Casp1 ASC ctr inactive | NALP3 retest inactive
Cc1ccc2oc(/N=C(\N)NC(=O)C(C)(C)C)nc2c1	NLRP3 yeast inh 71 | NALP3 confirm 58 | Casp1 ASC ctr inactive | NALP3 retest inactive
Cn1c(-c2ccccc2)cc2c3no[n+]([O-])c3ccc21	NLRP3 yeast inh 53.1 | NALP3 confirm 61.4 | Casp1 ASC ctr 63.2 | NALP3 retest 58.6
COc1ccc(Sc2cc(C(F)(F)F)nc(-c3ccccn3)n2)cc1	NLRP3 yeast inh 51 | NALP3 confirm 64 | Casp1 ASC ctr 55 | NALP3 retest inactive
O=C(O)CNC(=O)c1ccc(N2CCOCC2)cc1[N+](=O)[O-]	none
O=C(Nc1cnccn1)Nc1ccccc1Cl	none
Fc1cc(F)c(NC(=S)N2CCOCC2)c(F)c1	none
O=C(N/N=C/c1ccsc1)c1cc2ccccc2o1	NLRP3 yeast inh 72.2 | NALP3 confirm 86.8 | Casp1 ASC ctr 70.8 | NALP3 retest 75.0
Cc1cccc(NC(=O)c2cc3ccccc3o2)c1	NLRP3 yeast inh 54.1 (no result: T cell modulator) | NALP3 confirm 72.0 | Casp1 ASC ctr 58.8 | NALP3 retest 52.5
CC1CN(c2nc(N(C)c3ccccc3)nc(N)c2[N+](=O)[O-])CC(C)O1 (stereo not given)	NLRP3 yeast inh 53 | NALP3 confirm inactive | Casp1 ASC ctr inactive | NALP3 retest inactive
Cc1cccc2c1-c1sc(C(=O)Nc3ccccc3N3CCN(C)CC3)cc1CO2	NLRP3 yeast inh 55 (no result: NALP1 yeast inh) | NALP3 confirm 64
Cc1c2cnn(CC(=O)N3CCOCC3)c(=O)c2c(C)n1Cc1ccccc1F	none
COc1ccc(Cl)cc1C(=O)Nc1ccc(NC(C)=O)cc1	none
Cc1cc2ccccn2c1C(=O)c1ccc(F)cc1	none
O=C(NCCNCCO)c1c(O)c2cccc3c2n(c1=O)CCC3	NLRP3 yeast inh 53 | NALP3 confirm 63 | Casp1 ASC ctr inactive | NALP3 retest inactive
Cc1noc(/C=C/c2cccnc2)c1[N+](=O)[O-]	NLRP3 yeast inh 80 | NALP3 confirm 87 | Casp1 ASC ctr 85 | NALP3 retest 54
Cc1cc(C(=O)OCC(=O)Nc2ccccc2Br)c(C)o1	none (no result: NALP1 yeast inh)
COc1ccccc1Oc1ccc2c(c1)C(=O)N(CC(=O)O)C2=O	none
COc1ccccc1C(=O)Nc1nnc(-c2ccco2)s1	NLRP3 yeast inh 55.5 | NALP3 confirm 57.0 | Casp1 ASC ctr 68.1 | NALP3 retest 54.7
CC(C)CCNC(=S)Nc1ccc([N+](=O)[O-])cc1	NALP1 yeast inh 92, NLRP3 yeast inh 63 | NALP3 confirm inactive
C=CCOc1nc2c(c(=O)n(Cc3ccc(Cl)cc3)c(=O)n2C)n1C	NLRP3 yeast inh 55.1 | NALP3 confirm inactive | Casp1 ASC ctr inactive | NALP3 retest inactive
O=C(Nc1nnc(-c2ccco2)s1)c1ccccc1	NLRP3 yeast inh 53.0 | NALP3 confirm 57.5 | Casp1 ASC ctr 57.4 | NALP3 retest inactive
NS(=O)(=O)c1cccc(NC(=O)c2cc3ccccc3o2)c1	none
CC(C)(Oc1ccc(Cl)cc1)C(=O)Nc1ccc(S(=O)(=O)Nc2ncccn2)cc1	none
COc1ccc(-c2cc3cccc(OC)c3oc2=O)cc1	none
COC(=O)NC(NS(=O)(=O)c1ccccc1)(C(=O)OC)C(F)(F)F (stereo not given)	none
C=Cc1ccc(C2=CC(=O)C[C@H](c3ccc(OC)cc3)C2)cc1	none (no result: NALP1 yeast inh)
CC(C)OCCCNC(=O)CN1C(=O)CSc2ccc(S(=O)(=O)N3CCCCC3)cc21	none
CCC1Oc2ccc(C)cc2N(CC(=O)N2CCOCC2)C1=O (stereo not given)	none
Cc1csc2nc(O)c(C(=O)NCCCc3ccccc3)c(=O)n12	none (no result: NALP1 yeast inh)
c1ccc(C2Nc3ccccc3C3OCCCC23)cc1 (stereo not given)	NLRP3 yeast inh 62.1 | NALP3 confirm 54.0 | Casp1 ASC ctr inactive | NALP3 retest 58.0
CCOC(=O)C1=C(COC(=O)/C=C/c2cccc(Cl)c2)NC(=O)NC1C (stereo not given)	none (no result: NALP1 yeast inh)
Cc1ccc(S(=O)(=O)N2CCN(C(=O)Cn3nc(C)c([N+](=O)[O-])c3C)CC2)cc1	none (no result: NALP1 yeast inh)
Cc1c(Cc2ccccc2)c(=O)oc2c(C)c(OCc3nn[nH]n3)ccc12	Bfl-1 A1 inh inconclusive
O=S(=O)(c1c(Cl)sc(Cl)c1Br)N1CCCC1	NLRP3 yeast inh 63.7 | NALP3 confirm 63.8 | Casp1 ASC ctr 61.5 | NALP3 retest 66.8
COc1cccc2cc(-c3ccccc3)c(=O)oc12	NLRP3 yeast inh 53.8 | NALP3 confirm 71.8 | Casp1 ASC ctr 57.6 | NALP3 retest 50.0
O=c1c(O)c(-c2cccs2)oc2ccc(Cl)cc12	none
